Results: ChEMBL document CHEMBL3425433, “Discovery of bicyclic pyrazoles as class III histone deacetylase SIRT1 and SIRT2 inhibitors” (Bioorg Med Chem Lett, 2015)
Active and inactive are the calls of the source. The rule behind the calls is not given here.

Columns and labels:
Histone deacetylase 2 = Histone deacetylase 2 (Homo sapiens, UniProt Q92769); experiment: Inhibition of HDAC2 (unknown origin)
[1] = molecular target: T1, Histone deacetylase 8 (Homo sapiens) (UniProt Q9BY41); experiment: Inhibition of HDAC8 (unknown origin)
T1 sequence (whole entry): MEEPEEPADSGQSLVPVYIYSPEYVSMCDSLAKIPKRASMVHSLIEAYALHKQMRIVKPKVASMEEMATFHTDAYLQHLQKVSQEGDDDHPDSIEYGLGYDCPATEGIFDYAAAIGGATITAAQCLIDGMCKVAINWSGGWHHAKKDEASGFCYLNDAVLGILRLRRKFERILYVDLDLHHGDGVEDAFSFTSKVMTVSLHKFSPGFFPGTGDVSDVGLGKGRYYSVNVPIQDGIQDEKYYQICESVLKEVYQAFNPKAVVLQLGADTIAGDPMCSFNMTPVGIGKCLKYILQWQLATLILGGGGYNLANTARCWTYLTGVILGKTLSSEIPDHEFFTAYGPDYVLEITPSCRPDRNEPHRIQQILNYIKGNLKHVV

[2] = molecular target: Histone deacetylase 4 (Homo sapiens) (UniProt P56524); experiment: Inhibition of HDAC4 (unknown origin)
Sequence of Histone deacetylase 4 (Homo sapiens) (P56524 whole entry): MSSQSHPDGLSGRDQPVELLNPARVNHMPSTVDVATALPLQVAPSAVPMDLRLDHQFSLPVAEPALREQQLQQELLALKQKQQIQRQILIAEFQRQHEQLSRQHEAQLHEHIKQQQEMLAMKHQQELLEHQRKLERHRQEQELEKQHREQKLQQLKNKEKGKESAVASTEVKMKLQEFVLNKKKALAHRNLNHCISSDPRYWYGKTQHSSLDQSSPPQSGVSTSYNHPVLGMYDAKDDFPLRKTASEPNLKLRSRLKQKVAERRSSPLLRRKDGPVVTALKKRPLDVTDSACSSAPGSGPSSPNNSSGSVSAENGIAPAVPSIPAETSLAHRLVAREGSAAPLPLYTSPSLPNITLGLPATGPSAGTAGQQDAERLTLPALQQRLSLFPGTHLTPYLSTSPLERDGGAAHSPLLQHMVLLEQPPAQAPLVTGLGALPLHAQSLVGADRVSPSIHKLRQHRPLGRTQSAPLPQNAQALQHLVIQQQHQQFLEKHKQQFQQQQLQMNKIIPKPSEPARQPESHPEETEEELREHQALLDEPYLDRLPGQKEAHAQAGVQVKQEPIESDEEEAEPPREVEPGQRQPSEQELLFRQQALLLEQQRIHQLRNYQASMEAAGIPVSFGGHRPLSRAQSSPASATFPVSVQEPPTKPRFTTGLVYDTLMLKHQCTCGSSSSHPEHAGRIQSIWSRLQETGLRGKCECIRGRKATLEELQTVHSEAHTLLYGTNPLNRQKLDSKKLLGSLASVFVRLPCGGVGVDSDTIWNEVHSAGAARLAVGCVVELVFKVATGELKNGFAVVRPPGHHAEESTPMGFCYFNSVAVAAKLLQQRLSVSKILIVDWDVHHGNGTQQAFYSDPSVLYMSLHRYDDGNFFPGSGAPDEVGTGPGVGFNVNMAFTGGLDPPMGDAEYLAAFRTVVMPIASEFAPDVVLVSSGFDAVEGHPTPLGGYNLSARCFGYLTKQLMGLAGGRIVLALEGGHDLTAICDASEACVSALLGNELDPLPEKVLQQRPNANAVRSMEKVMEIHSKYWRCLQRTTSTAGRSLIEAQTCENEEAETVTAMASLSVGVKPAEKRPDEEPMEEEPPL

[3] = molecular target: T2, NAD-dependent protein deacetylase sirtuin-2 (Homo sapiens) (UniProt Q8IXJ6); experiment: Inhibition of His-tagged human recombinant SIRT2 expressed in Escherichia coli at 20 uM using Cbz-Lys(Ac)-AMC as substrate by fluorescence assay
T2 sequence (whole entry): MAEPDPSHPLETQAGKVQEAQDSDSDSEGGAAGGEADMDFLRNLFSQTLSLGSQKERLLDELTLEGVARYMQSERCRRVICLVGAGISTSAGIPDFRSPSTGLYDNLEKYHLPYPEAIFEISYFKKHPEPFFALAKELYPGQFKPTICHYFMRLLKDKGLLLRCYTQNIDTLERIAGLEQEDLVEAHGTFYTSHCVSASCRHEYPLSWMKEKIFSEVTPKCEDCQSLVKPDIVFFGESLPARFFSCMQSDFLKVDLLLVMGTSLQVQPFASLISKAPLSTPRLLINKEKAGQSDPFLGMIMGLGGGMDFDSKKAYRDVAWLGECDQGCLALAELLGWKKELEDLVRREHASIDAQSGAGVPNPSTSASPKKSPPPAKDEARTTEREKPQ
In short: (§1)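 Fluorescence deacetylase assay with in-house Cbz-Lys(Ac)-AMC substrate. Values are means of three experiments on racemic material. Single-point lines were tested at 20 µM, and less than 20% inhibition was scored as no inhibition.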

[4] = molecular target: Histone deacetylase 5 (Homo sapiens) (UniProt Q9UQL6); experiment: Inhibition of HDAC5 (unknown origin)
Sequence of Histone deacetylase 5 (Homo sapiens) (Q9UQL6 whole entry): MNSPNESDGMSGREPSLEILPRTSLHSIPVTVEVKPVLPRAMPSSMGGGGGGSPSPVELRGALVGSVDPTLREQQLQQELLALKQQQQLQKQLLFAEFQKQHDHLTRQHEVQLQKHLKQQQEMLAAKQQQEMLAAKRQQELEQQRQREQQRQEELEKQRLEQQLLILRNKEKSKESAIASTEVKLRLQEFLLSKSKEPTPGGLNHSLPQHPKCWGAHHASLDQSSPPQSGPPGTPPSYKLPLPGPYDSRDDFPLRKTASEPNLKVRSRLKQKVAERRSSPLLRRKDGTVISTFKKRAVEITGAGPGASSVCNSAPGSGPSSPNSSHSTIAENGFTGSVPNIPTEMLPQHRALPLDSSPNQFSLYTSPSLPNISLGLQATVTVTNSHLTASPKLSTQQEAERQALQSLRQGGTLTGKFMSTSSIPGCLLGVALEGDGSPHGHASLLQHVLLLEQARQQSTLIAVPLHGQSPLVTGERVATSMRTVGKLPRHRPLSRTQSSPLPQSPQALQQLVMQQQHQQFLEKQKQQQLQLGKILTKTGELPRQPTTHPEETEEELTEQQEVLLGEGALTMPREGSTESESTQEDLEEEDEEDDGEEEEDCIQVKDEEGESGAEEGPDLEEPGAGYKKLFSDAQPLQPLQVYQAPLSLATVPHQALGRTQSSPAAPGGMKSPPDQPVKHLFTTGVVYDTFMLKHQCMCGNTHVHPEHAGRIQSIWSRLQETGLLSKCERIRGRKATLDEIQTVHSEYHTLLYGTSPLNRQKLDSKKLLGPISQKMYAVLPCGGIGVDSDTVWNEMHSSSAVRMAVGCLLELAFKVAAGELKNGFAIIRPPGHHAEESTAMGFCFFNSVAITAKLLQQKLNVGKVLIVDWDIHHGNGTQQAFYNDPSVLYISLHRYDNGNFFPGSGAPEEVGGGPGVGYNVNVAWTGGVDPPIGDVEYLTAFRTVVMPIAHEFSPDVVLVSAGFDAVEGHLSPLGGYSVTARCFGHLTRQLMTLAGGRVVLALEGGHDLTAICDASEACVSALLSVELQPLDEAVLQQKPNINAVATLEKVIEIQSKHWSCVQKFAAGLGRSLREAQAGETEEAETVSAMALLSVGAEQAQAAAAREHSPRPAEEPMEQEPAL

[5] = molecular target: T3, NAD-dependent protein deacetylase sirtuin-1 (Homo sapiens) (UniProt Q96EB6); experiment: Inhibition of His-tagged human recombinant SIRT1 expressed in Escherichia coli at 20 uM using Cbz-Lys(Ac)-AMC as substrate by fluorescence assay; in short: as §1
T3 sequence (whole entry): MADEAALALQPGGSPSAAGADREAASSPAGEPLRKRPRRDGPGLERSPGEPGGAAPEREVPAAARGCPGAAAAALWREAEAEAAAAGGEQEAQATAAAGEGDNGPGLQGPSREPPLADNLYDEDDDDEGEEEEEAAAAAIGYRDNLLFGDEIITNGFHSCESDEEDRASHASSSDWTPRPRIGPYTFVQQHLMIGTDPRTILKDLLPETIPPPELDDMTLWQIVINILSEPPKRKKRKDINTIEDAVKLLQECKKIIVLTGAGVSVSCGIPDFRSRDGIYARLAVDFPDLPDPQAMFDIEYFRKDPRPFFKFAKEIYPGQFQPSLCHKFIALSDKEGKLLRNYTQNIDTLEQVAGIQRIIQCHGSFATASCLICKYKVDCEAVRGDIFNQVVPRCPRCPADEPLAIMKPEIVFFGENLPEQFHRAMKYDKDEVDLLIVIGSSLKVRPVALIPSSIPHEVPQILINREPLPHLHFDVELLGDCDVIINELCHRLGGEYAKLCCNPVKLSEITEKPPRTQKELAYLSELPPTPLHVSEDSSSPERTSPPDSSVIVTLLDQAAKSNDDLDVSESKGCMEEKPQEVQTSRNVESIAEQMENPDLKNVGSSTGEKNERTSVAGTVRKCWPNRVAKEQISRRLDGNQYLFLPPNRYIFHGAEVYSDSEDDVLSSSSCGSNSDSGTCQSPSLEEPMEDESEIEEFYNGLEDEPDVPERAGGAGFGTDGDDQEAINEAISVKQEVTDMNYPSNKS

Histone deacetylase 1 = Histone deacetylase 1 (Homo sapiens, UniProt Q13547); experiment: Inhibition of HDAC1 (unknown origin)
Sequence of Histone deacetylase 1 (Q13547 whole entry): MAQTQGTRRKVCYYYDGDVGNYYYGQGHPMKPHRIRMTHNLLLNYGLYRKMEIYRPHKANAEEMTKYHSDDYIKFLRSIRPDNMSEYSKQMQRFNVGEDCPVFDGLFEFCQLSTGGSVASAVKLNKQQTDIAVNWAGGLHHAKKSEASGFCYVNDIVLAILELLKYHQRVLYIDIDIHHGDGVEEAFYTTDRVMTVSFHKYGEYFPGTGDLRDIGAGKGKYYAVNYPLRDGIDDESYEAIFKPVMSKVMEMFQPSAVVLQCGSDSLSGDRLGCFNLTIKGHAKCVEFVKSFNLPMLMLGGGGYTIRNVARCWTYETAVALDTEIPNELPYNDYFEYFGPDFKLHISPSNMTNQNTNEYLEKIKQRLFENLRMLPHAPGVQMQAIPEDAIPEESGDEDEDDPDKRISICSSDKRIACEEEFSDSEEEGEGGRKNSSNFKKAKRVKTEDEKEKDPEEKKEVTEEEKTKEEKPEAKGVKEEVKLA

Sequence of Histone deacetylase 2 (Q92769 whole entry): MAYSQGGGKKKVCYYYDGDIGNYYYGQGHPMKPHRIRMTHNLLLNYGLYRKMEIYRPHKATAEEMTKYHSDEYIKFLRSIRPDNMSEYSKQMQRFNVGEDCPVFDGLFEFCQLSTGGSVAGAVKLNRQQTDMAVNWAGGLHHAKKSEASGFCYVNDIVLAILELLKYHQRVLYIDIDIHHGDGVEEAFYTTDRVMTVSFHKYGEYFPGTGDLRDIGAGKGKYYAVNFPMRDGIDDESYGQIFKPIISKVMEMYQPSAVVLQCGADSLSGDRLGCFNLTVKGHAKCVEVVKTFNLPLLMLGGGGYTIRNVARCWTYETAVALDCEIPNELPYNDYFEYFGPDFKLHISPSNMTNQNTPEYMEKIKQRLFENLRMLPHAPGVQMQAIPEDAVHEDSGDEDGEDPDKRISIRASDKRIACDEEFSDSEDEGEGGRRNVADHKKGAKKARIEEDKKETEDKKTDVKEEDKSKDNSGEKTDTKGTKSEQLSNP

inhibition (Histone deacetylase 2) | inhibition [1] | inhibition [2] | inhibition [3] | inhibition [4] | inhibition [5] | inhibition (Histone deacetylase 1) | SMILES
inactive | inactive | inactive | 28% | inactive | 23% | inactive | CC1(C)Cc2c(-c3ccc(Cl)c(Cl)c3)n[nH]c2C(C(N)=O)C1 (racemic)
inactive | inactive | inactive | < 20% | inactive | < 20% | inactive | Cn1c(-c2n[nH]c3c2CC(C)(C)CC3C(N)=O)cc2ccccc21 (racemic)
inactive | inactive | inactive | < 20% | inactive | < 20% | inactive | CCOC(=O)C1CCCc2c(-c3ccc(Cl)c(F)c3)n[nH]c21 (racemic)

Continued, compound first:

SMILES | inhibition (Histone deacetylase 2) | inhibition [1] | inhibition [2] | inhibition [3] | inhibition [4] | inhibition [5] | inhibition (Histone deacetylase 1)
NC(=O)C1CCCc2c(-c3ccc(Cl)cc3Cl)n[nH]c21 (racemic) | inactive | inactive | inactive | < 20% | inactive | 24% | inactive
CC1(C)CCC(C(N)=O)c2[nH]nc(-c3ccc(Cl)cc3)c21 (racemic) | inactive | inactive | inactive | < 20% | inactive | < 20% | inactive
NC(=O)C1CCCc2c(-c3ccccc3)n[nH]c21 (racemic) | inactive | inactive | inactive | < 20% | inactive | 44% | inactive
NC(=O)C1CCCc2c(-c3csc4ccccc34)n[nH]c21 (racemic) | inactive | inactive | inactive | 44% | inactive | 48% | inactive
NC(=O)C1Cc2ccccc2Cc2c(-c3ccc(Cl)cc3)n[nH]c21 (racemic) | inactive | inactive | inactive | 50% | inactive | 42% | inactive
NC(=O)C1CC2(Cc3c(-c4ccc(Cl)cc4)n[nH]c31)OCCO2 (racemic) | inactive | inactive | inactive | < 20% | inactive | < 20% | inactive
NC(=O)C1CCCCCc2c(-c3ccc(Cl)cc3)n[nH]c21 (racemic) | inactive | inactive | inactive | 22% | inactive | 28% | inactive
